In brackets after ≈: the same amount, converted by molar mass.
Columns and labels:
[1] = test system: Escherichia coli; assay: Antibacterial activity against Escherichia coli DH5alpha carrying ampC gene of Acinetobacter genomosp. 3 isolate 109 by Etest method; format: functional
Outline: (§1)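 E. coli DH5α expressing the AG3 isolate ampC gene, PCR-amplified (high-fidelity system, 28 cycles) and cloned into BamHI/HindIII sites of pBGS18 (kanamycin marker) under the CTX-M-14 β-lactamase promoter. Grown at 37°C in LB, with kanamycin 50 µg/ml when needed. β-Lactam MICs determined by Etest per the manufacturer's instructions.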

[2] = test system: Acinetobacter pittii; assay: Antibacterial activity against Acinetobacter genomosp. 3 isolate 56 by Etest method; format: functional
Outline: (§2)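 MICs for AG3 clinical isolates were read by Etest following the manufacturer's instructions. Isolates were stored at –80°C in 10% Brucella glycerol broth before testing.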

[3] = test system: Escherichia coli; assay: Antibacterial activity against Escherichia coli DH5alpha carrying ampC gene of Acinetobacter genomosp. 3 isolate 14 by Etest method; format: functional; outline: as §1
[4] = test system: Acinetobacter pittii; assay: Antibacterial activity against Acinetobacter genomosp. 3 isolate 90 by Etest method; format: functional; outline: as §2
[5] = test system: Acinetobacter pittii; assay: Antibacterial activity against Acinetobacter genomosp. 3 isolate 103 by Etest method; format: functional; outline: as §2
[6] = test system: Acinetobacter pittii; assay: Antibacterial activity against Acinetobacter genomosp. 3 isolate 21 by Etest method; format: functional; outline: as §2
[7] = test system: Escherichia coli; assay: Antibacterial activity against Escherichia coli DH5alpha carrying ampC gene of Acinetobacter genomosp. 3 isolate 195 by Etest method; format: functional; outline: as §1
[8] = test system: Acinetobacter pittii; assay: Antibacterial activity against Acinetobacter genomosp. 3 isolate 195 by Etest method; format: functional; outline: as §2
[9] = test system: Acinetobacter pittii; assay: Antibacterial activity against Acinetobacter genomosp. 3 isolate 60 by Etest method; format: functional; outline: as §2
[10] = test system: Escherichia coli; assay: Antibacterial activity against Escherichia coli DH5alpha carrying ampC gene of Acinetobacter genomosp. 3 isolate 56 by Etest method; format: functional; outline: as §1
[11] = test system: Escherichia coli; assay: Antibacterial activity against Escherichia coli DH5alpha by Etest method; format: functional
Outline: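 E. coli DH5α host strain, grown at 37°C in LB medium. MICs of β-lactams determined by Etest following the manufacturer's instructions.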

[12] = test system: Acinetobacter pittii; assay: Antibacterial activity against Acinetobacter genomosp. 3 isolate 128 by Etest method; format: functional; outline: as §2
[13] = test system: Acinetobacter pittii; assay: Antibacterial activity against Acinetobacter genomosp. 3 isolate 20 by Etest method; format: functional; outline: as §2
[14] = test system: Acinetobacter pittii; assay: Antibacterial activity against Acinetobacter genomosp. 3 isolate 52 by Etest method; format: functional; outline: as §2
[15] = test system: Acinetobacter pittii; assay: Antibacterial activity against Acinetobacter genomosp. 3 isolate 65 by Etest method; format: functional; outline: as §2
[16] = test system: Acinetobacter pittii; assay: Antibacterial activity against Acinetobacter genomosp. 3 isolate 67 by Etest method; format: functional; outline: as §2
[17] = test system: Escherichia coli; assay: Antibacterial activity against Escherichia coli DH5alpha carrying ampC gene of Acinetobacter genomosp. 3 isolate 20 by Etest method; format: functional; outline: as §1
[18] = test system: Escherichia coli; assay: Antibacterial activity against Escherichia coli DH5alpha carrying ampC gene of Acinetobacter genomosp. 3 isolate 103 by Etest method; format: functional; outline: as §1
[19] = test system: Acinetobacter pittii; assay: Antibacterial activity against Acinetobacter genomosp. 3 isolate 243 by Etest method; format: functional; outline: as §2
[20] = test system: Escherichia coli; assay: Antibacterial activity against Escherichia coli DH5alpha carrying ampC gene of Acinetobacter genomosp. 3 isolate 69 by Etest method; format: functional; outline: as §1
[21] = test system: Acinetobacter pittii; assay: Antibacterial activity against Acinetobacter genomosp. 3 isolate 69 by Etest method; format: functional; outline: as §2
[22] = test system: Acinetobacter pittii; assay: Antibacterial activity against Acinetobacter genomosp. 3 isolate 109 by Etest method; format: functional; outline: as §2
[23] = test system: Escherichia coli; assay: Antibacterial activity against Escherichia coli DH5alpha carrying ampC gene of Acinetobacter genomosp. 3 isolate 65 by Etest method; format: functional; outline: as §1
[24] = test system: Acinetobacter pittii; assay: Antibacterial activity against Acinetobacter genomosp. 3 isolate 14 by Etest method; format: functional; outline: as §2
[25] = test system: CO/N=C(\C(=O)N[C@@H]1C(=O)N2C(C(=O)O)=C(COC(N)=O)CS[C@H]12)c1ccco1; assay: (§3) Ratio of Kcat to Km for Acinetobacter genomosp. 3 isolate 195 ADC-18; details: Acinetobacter pittii
Outline: (§4)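 AmpC genes from AG3 clinical isolates were cloned into pGEX-6P-1 and expressed as GST fusions. The mature enzyme was purified free of GST, giving a 43 kDa SDS-PAGE band of 95% purity. Kinetics were read spectrophotometrically at 25°C in PBS with 20 mg/liter BSA, three repeats. For poor substrates, Km was taken as Ki in competitive assays with Centa as reporter substrate. Vmax came from the Michaelis-Menten equation at six times Km antibiotic.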

[26] = test system: CO[C@@]1(NC(=O)Cc2cccs2)C(=O)N2C(C(=O)O)=C(COC(N)=O)CS[C@@H]21; assay: as §3; details: Acinetobacter pittii; outline: as §4
[27] = test system: CC(=O)OCC1=C(C(=O)O)N2C(=O)[C@@H](NC(=O)Cc3cccs3)[C@H]2SC1; assay: as §3; details: Acinetobacter pittii; outline: as §4
[28] = test system: CO/N=C(\C(=O)N[C@@H]1C(=O)N2C(C(=O)O)=C(COC(N)=O)CS[C@H]12)c1ccco1; assay: (§5) Activity of Acinetobacter genomosp. 3 isolate 195 ADC-18; details: Acinetobacter pittii; outline: as §4
[29] = test system: CC(C)(O/N=C(\C(=O)N[C@@H]1C(=O)N2C(C(=O)[O-])=C(C[n+]3ccccc3)CS[C@H]12)c1csc(N)n1)C(=O)O; assay: as §5; details: Acinetobacter pittii; outline: as §4
[30] = test system: CO[C@@]1(NC(=O)Cc2cccs2)C(=O)N2C(C(=O)O)=C(COC(N)=O)CS[C@@H]21; assay: as §5; details: Acinetobacter pittii; outline: as §4
[31] = test system: CC(=O)OCC1=C(C(=O)O)N2C(=O)[C@@H](NC(=O)Cc3cccs3)[C@H]2SC1; assay: as §5; details: Acinetobacter pittii; outline: as §4

Row | Molecule | MIC [1] [µg/mL] | MIC [2] [µg/mL] | MIC [3] [µg/mL] | MIC [4] [µg/mL] | MIC [5] [µg/mL] | MIC [6] [µg/mL] | MIC [7] [µg/mL] | MIC [8] [µg/mL] | MIC [9] [µg/mL] | MIC [10] [µg/mL] | MIC [11] [µg/mL] | MIC [12] [µg/mL] | MIC [13] [µg/mL] | MIC [14] [µg/mL] | MIC [15] [µg/mL] | MIC [16] [µg/mL] | MIC [17] [µg/mL] | MIC [18] [µg/mL] | MIC [19] [µg/mL] | MIC [20] [µg/mL] | further results
1 | CO/N=C(\C(=O)N[C@@H]1C(=O)N2C(C(=O)[O-])=C(C[N+]3(C)CCCC3)CS[C@H]12)c1csc(N)n1 | 0.023 (≈ 0.0479 µM) | 2 (≈ 4.16 µM) | 0.023 (≈ 0.0479 µM) | 16 (≈ 33.3 µM) | 3 (≈ 6.24 µM) | 12 (≈ 25 µM) | 0.032 (≈ 0.0666 µM) | 6 (≈ 12.5 µM) | 4 (≈ 8.32 µM) | 0.023 (≈ 0.0479 µM) | 0.016 (≈ 0.0333 µM) | 2 (≈ 4.16 µM) | 4 (≈ 8.32 µM) | 2 (≈ 4.16 µM) | 3 (≈ 6.24 µM) | 4 (≈ 8.32 µM) | 0.19 (≈ 0.395 µM) | 0.032 (≈ 0.0666 µM) | 3 (≈ 6.24 µM) | 0.023 (≈ 0.0479 µM) | MIC [21]: 3 µg/mL (≈ 6.24 µM); MIC [22]: 2 µg/mL (≈ 4.16 µM); MIC [23]: 0.032 µg/mL (≈ 0.0666 µM); MIC [24]: 3 µg/mL (≈ 6.24 µM)
2 | CO/N=C(\C(=O)N[C@@H]1C(=O)N2C(C(=O)O)=C(COC(C)=O)CS[C@H]12)c1csc(N)n1 [CEFOTAXIME] | 0.38 (≈ 0.834 µM) | 4 (≈ 8.78 µM) | 0.75 (≈ 1.65 µM) | 12 (≈ 26.3 µM) | 16 (≈ 35.1 µM) | 24 (≈ 52.7 µM) | 0.75 (≈ 1.65 µM) | 24 (≈ 52.7 µM) | 24 (≈ 52.7 µM) | 0.38 (≈ 0.834 µM) | 0.064 (≈ 0.141 µM) | 12 (≈ 26.3 µM) | 16 (≈ 35.1 µM) | 12 (≈ 26.3 µM) | 12 (≈ 26.3 µM) | 16 (≈ 35.1 µM) | 0.125 (≈ 0.274 µM) | 0.75 (≈ 1.65 µM) | 16 (≈ 35.1 µM) | 0.38 (≈ 0.834 µM) | MIC [21]: 16 µg/mL (≈ 35.1 µM); MIC [22]: 16 µg/mL (≈ 35.1 µM); MIC [23]: 25 µg/mL (≈ 54.9 µM); MIC [24]: 24 µg/mL (≈ 52.7 µM)
3 | CO[C@@]1(NC(=O)Cc2cccs2)C(=O)N2C(C(=O)O)=C(COC(N)=O)CS[C@@H]21 [CEFOXITIN] | 24 (≈ 56.1 µM) | 64 (≈ 150 µM) | 32 (≈ 74.9 µM) | 128 (≈ 299 µM) | 192 (≈ 449 µM) | > 256 | 24 (≈ 56.1 µM) | > 256 | > 256 | 16 (≈ 37.4 µM) | 2 (≈ 4.68 µM) | 128 (≈ 299 µM) | > 256 | > 256 | 128 (≈ 299 µM) | > 256 | 32 (≈ 74.9 µM) | 32 (≈ 74.9 µM) | 48 (≈ 112 µM) | 16 (≈ 37.4 µM) | MIC [21]: > 256 µg/mL; MIC [22]: > 256 µg/mL; MIC [23]: 3 µg/mL (≈ 7.02 µM); MIC [24]: > 256 µg/mL
4 | ADC-18 protein (Acinetobacter genomosp. 3) (from UniProt Q0VTS0) | – | – | – | – | – | – | – | – | – | – | – | – | – | – | – | – | – | – | – | – | kcat/Km [25]: 1.79e+06 M⁻¹ s⁻¹; kcat/Km [26]: 1.99e+06 M⁻¹ s⁻¹; kcat/Km [27]: 9.57e+06 M⁻¹ s⁻¹; Km [28]: 0.27 µM; kcat [28]: 0.48 s⁻¹; Km [29]: 84 µM; kcat [29]: 0.02 s⁻¹; Km [30]: 0.13 µM; kcat [30]: 0.27 s⁻¹; Km [31]: 148 µM; kcat [31]: 1420 s⁻¹

Reference: ChEMBL document CHEMBL1649124, “Genetic variability among ampC genes from acinetobacter genomic species 3” (Antimicrob Agents Chemother, 2009)
